Assay [1] deals with T1, DC-SIGN producing Raji cells (Homo sapiens, UniProt Q9NNX6).
T1 sequence (Q9NNX6 1-404): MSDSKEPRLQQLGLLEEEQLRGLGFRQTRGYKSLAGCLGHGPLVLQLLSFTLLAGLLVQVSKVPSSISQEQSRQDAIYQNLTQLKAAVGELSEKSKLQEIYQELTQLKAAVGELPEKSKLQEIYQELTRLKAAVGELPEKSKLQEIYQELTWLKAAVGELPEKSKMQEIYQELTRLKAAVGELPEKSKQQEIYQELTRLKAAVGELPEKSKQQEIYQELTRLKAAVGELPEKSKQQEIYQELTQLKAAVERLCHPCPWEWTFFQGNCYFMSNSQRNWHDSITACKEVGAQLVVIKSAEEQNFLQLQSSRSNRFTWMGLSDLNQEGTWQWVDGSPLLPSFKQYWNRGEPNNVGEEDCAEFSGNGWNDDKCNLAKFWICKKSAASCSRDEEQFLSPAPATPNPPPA
Nature of the assay: Flow cytometry assay of binding and uptake of fluorescent mannosylated probe. The format is cell-based. The note with it: competitor at 100 mM; Man-Fl-BSA probe. Put shortly:
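Raji (Burkitt's lymphoma) cells stably transfected with a DC-SIGN expression vector. Surface DC-SIGN was checked with AZND1-PE antibody by microscopy and with DCN46-FITC by flow cytometry. Cells were exposed to fluorescent Man-Fl-BSA with or without test compound; ManNAc (100 mM) served as carbohydrate competitor. Percent inhibition was taken from the geometric mean fluorescence, normalized to cells without inhibitor.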
On the technique in general: In flow cytometry, cells or beads pass a laser one at a time.

The target in assay [2] is T2, extracellular domain of DC-SIGN (immobilized tetrameric DC-SIGN) (Homo sapiens, UniProt Q9NNX6).
T2 sequence (Q9NNX6 59-404 limits assumed): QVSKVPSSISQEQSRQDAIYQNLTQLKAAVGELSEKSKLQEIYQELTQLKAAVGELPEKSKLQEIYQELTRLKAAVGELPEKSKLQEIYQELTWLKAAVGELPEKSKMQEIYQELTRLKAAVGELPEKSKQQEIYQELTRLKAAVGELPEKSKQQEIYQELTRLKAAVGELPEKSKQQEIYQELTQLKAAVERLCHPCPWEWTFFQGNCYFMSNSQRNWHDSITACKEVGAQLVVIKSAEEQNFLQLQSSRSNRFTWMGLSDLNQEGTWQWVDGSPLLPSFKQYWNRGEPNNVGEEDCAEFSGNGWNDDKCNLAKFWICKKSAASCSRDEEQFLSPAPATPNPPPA
The assay is classed as binding. Conditions: read-out: Kd of probe to immobilized tetrameric DC-SIGN.

This is an account of results in PMC3359018 (Chemical science (Royal Society of Chemistry : 2010), 2011).

Take `CC(=O)N[C@@H]1C(O)O[C@H](CO)[C@@H](O)[C@@H]1O` (some centres unmarked) [ManNAc, N-acetylmannosamine]: the “probe uptake by DC-SIGN-positive cells” value in assay [1] is “significant decrease”.

Usually Kd stands for a measure of binding affinity in units of concentration. On to “Man-Fl-BSA: fluorescent mannosylated glycoconjugate probe (fluorescein, mannose, BSA)”, for which the Kd in assay [2] came out at 2000 µM.
